{"source": "ChEMBL document CHEMBL5696442", "about": "“Discovery of type II inhibitors of TGFβ-activated kinase 1 (TAK1) and mitogen-activated protein kinase kinase kinase kinase 2 (MAP4K2)” (J Med Chem, 2015)", "key": {"[1]": {"target": "Non-receptor tyrosine-protein kinase TNK1 (Homo sapiens) (UniProt Q13470)", "sequence (Q13470 whole entry)": "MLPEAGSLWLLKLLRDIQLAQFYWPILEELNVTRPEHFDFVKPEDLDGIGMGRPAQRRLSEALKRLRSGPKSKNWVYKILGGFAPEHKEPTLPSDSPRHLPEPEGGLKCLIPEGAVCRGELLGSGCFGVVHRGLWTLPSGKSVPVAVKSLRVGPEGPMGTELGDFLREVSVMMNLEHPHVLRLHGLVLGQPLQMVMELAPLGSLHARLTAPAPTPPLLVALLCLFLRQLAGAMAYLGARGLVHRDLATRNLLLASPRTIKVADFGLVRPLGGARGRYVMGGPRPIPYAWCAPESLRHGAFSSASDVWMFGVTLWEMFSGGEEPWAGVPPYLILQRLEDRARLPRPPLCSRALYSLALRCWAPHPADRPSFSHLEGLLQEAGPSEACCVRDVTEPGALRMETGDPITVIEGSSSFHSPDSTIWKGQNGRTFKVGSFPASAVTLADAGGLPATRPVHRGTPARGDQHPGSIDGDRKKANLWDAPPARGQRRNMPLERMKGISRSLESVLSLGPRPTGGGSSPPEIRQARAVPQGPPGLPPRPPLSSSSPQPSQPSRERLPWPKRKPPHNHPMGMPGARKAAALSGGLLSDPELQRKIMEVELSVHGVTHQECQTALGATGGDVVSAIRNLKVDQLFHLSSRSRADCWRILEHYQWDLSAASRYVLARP", "assay": "Inhibition of TNK1 (unknown origin) at 10 uM by Ambit Kinomescan binding assay relative to control; values are per cent of control"}, "[2]": {"target": "Serine/threonine-protein kinase PLK1 (Homo sapiens) (UniProt P53350)", "sequence (P53350 whole entry)": "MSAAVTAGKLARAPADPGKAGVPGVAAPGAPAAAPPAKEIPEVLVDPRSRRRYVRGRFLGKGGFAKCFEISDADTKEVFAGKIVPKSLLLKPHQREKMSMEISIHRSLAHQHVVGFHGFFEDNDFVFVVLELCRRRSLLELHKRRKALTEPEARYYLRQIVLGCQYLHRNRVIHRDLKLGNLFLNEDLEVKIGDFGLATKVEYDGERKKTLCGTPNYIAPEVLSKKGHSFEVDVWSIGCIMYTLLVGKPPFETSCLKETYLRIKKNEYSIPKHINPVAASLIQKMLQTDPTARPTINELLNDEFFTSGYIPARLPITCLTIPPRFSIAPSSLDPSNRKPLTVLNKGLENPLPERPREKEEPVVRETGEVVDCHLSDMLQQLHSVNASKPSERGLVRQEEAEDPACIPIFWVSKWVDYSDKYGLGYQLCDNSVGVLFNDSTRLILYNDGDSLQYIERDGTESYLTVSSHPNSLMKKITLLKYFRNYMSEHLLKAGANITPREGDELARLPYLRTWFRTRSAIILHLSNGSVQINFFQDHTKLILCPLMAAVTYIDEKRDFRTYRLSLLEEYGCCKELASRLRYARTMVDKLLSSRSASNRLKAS", "assay": "Inhibition of PLK1 Lys2 labeling site harbouring VIHRDLKLGNLFLNEDLEVK in human Huh-7 cell lysate at 1 uM by KiNativ Profiling analysis relative to control", "format": "subcellular"}, "[3]": {"target": "T1, Serine/threonine-protein kinase TAO3 (Homo sapiens) (UniProt Q9H2K8)", "T1 sequence (whole entry)": "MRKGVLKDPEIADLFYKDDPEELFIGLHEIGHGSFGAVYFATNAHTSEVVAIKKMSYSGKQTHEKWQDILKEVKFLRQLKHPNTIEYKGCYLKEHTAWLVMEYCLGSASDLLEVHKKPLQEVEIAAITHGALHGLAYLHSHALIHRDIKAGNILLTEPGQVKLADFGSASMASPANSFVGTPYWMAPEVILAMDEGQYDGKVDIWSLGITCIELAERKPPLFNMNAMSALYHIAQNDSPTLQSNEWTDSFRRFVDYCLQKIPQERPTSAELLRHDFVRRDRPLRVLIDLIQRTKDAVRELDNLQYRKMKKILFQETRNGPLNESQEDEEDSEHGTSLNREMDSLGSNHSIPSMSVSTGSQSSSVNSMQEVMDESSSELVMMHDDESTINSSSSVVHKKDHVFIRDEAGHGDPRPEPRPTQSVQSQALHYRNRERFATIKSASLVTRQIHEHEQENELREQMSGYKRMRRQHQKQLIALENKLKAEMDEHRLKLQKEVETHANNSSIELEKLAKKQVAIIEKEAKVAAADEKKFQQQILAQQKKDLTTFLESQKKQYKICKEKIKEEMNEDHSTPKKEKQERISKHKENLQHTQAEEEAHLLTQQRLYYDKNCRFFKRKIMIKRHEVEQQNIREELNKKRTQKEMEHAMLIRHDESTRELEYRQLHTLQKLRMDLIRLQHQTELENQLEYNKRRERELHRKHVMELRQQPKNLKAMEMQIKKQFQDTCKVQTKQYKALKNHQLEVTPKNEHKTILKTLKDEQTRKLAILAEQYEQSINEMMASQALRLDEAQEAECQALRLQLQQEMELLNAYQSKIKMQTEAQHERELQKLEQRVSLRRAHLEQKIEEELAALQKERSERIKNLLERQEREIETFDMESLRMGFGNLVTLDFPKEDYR", "assay": "Inhibition of TAO3 Lys2 labeling site in human Huh-7 cells at 1 uM by KiNativ Profiling analysis relative to control", "format": "cell-based"}, "[4]": {"target": "T2, Serine/threonine-protein kinase D2 (Homo sapiens) (UniProt Q9BZL6)", "T2 sequence (whole entry)": "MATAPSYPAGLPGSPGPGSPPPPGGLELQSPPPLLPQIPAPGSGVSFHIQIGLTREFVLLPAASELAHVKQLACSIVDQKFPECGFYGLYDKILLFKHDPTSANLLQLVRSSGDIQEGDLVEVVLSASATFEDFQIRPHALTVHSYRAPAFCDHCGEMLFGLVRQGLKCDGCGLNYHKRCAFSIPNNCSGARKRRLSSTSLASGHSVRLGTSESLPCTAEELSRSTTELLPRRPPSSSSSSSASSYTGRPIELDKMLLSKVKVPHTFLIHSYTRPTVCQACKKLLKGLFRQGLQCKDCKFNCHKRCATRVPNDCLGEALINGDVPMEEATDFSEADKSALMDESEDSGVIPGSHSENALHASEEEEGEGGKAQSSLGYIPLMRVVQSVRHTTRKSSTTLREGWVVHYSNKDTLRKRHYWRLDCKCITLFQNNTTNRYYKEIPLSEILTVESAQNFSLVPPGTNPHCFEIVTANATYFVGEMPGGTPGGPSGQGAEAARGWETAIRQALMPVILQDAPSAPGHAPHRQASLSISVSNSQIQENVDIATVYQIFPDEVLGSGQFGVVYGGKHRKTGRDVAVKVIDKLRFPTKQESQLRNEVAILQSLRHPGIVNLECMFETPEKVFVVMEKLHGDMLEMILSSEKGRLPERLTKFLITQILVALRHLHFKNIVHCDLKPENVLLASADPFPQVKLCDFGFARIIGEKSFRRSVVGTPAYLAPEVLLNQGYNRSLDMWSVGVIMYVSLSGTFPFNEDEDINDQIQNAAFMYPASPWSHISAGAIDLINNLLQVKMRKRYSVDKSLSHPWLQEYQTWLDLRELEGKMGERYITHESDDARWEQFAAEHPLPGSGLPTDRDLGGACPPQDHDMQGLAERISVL", "assay": "Inhibition of PKD2 Lys2 labeling site in human Huh-7 cell lysate at 1 uM by KiNativ Profiling analysis relative to control", "format": "subcellular"}, "[5]": {"system": "Tyrosine-protein kinase ABL1 (Homo sapiens), P00519 [Q252H]", "assay": "Inhibition of nonphosphorylated ABL1 Q252H mutant (unknown origin) at 1 uM by Ambit Kinomescan binding assay relative to control"}, "[6]": {"target": "Serine/threonine-protein kinase 38-like (Homo sapiens) (UniProt Q9Y2H1)", "sequence (Q9Y2H1 2-464 limits assumed)": "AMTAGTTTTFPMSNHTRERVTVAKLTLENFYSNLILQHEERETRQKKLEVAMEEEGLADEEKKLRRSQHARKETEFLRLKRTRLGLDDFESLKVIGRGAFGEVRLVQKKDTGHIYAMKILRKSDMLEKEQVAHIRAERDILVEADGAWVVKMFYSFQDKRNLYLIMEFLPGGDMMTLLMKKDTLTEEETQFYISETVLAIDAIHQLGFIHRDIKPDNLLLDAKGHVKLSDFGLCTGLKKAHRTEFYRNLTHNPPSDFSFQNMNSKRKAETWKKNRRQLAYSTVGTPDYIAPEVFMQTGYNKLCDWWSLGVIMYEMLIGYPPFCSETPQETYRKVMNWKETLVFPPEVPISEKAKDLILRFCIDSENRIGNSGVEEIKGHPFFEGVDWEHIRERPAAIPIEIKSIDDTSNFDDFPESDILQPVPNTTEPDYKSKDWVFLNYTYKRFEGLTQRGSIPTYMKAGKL", "assay": "Inhibition of NDR2 Lys1 labeling site harbouring KDTGHIYAMKILR in human A-375 cells at 5 uM by KiNativ Profiling analysis relative to control", "format": "cell-based"}, "[7]": {"target": "Casein kinase I isoform delta (Homo sapiens) (UniProt P48730)", "sequence (P48730 whole entry, looked up, canonical isoform)": "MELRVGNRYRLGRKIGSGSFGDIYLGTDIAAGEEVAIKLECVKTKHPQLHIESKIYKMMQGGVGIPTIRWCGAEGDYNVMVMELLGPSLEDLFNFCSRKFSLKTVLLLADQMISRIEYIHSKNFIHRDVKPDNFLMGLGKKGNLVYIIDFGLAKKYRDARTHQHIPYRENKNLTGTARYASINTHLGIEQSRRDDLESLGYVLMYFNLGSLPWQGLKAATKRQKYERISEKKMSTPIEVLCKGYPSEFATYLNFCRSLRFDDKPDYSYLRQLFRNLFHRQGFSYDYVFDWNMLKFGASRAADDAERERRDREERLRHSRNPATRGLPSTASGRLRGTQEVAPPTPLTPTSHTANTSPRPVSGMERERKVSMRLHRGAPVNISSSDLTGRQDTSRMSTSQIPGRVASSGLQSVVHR", "assay": "Inhibition of CSNK1D (unknown origin) at 1 uM by Ambit Kinomescan binding assay relative to control", "how_it_was_run": "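In vitro ATP-site competition binding assay against a panel of over 420 kinases (KinomeScan), with compound tested at 10 or 1 μM.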"}}}
{"molecule": "CCN1CCN(Cc2ccc(NC(=O)c3ccc(C)c(Oc4ccnc5[nH]ccc45)c3)cc2C(F)(F)F)CC1", "values": [{"measurement": "residual activity", "setting": "[1]", "value": 0.35, "unit": "%"}]}
{"molecule": "CNc1cc(Oc2cc(C(=O)Nc3cc(N4CCN(C)CC4)cc(C(F)(F)F)c3)ccc2C)ncn1", "values": [{"measurement": "inhibition", "setting": "[2]", "value": 10.8, "unit": "%"}, {"measurement": "inhibition", "setting": "[3]", "value": 0.4, "unit": "%"}, {"measurement": "inhibition", "setting": "[4]", "value": -3.5, "unit": "%"}]}
{"molecule": "CCN1CCN(Cc2ccc(NC(=O)c3ccc(C)c(/C=C/c4cnc5[nH]ccc5c4OC)c3)cc2C(F)(F)F)CC1", "values": [{"measurement": "inhibition", "setting": "[5]", "value": 1.4, "unit": "%"}, {"measurement": "inhibition", "setting": "[6]", "value": 14.8, "unit": "%"}, {"measurement": "inhibition", "setting": "[7]", "value": 84, "unit": "%"}]}
